NSD2 HMT inh: NSD2 histone methyltransferase inhibitors, primary screen, biochemical, AlphaScreen, single concentration, set 2; Histone-lysine N-methyltransferase NSD2 (Homo sapiens), O96028; NSD2 peptide methylation, 120 min; inhibition, % at 12.5 µM; hit rate 0.54% among 310,000; AID 743445, 2014
DNMT1 inh: human DNMT1 methyltransferase inhibitors, primary screen, biochemical, molecular beacon, fluorescence, HinP1I cleavage, uHTS | DNA (cytosine-5)-methyltransferase 1 (Homo sapiens), P26358 | hit rate 0.83% among 360,000 | inhibition (reported as % activation of signal), % at 10 µM
HCV NS3 hel inh: inhibitors of HCV NS3 helicase, primary screen, biochemical, Cy5 molecular beacon fluorescence | Hepatitis C virus NS3 helicase | NS3 helicase DNA unwinding | inhibition, % at 10.9 µM | hit rate 0.56% among 290,000;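 active means inhibition above the mean of all tested compounds plus 3 SD, set per campaign, cut at about 35% in these data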;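 further: 0% = DMSO wells and 100% = thioflavine S control wells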
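System: NS3 helicase fragment of HCV / Schedule: 1 h at 25 °C / Control set: DMSO alone as 0% and 110 µM thioflavine S as 100% / Reagent: Cy5/quencher beacon DNA duplex and ATP to start / Technique: Cy5 fluorescence / Replication: singlicate / Evaluation: % inhibition of end-to-start signal ratio versus controls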
Casp6 inh: human caspase-6 inhibitors, primary screen, biochemical, VEID-R110 fluorescence, single point, set 2; purified caspase-6, Z-VEID-R110 cleavage fluorescence; AID 686996, 2013; inhibition, % at 12.5 µM; P55212; hit rate 0.53% among 350,000;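 active means mean inhibition across replicates at least about 35%, with every replicate also reaching that limit, limit read from the data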;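 further: 0% = median of neutral control wells and 100% = no fluorescence left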
DNMT1 inh conf: DNMT1 methyltransferase inhibitor retest, confirmation, biochemical, molecular beacon, fluorescence, single concentration; inhibition, % at 10 µM; shares compounds with DNMT1 inh; hit rate 8% among 2,300; AID 602385, 2012; DNMT1 molecular beacon HinP1I cleavage;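 active means average inhibition of at least 30% in the single-concentration confirmation test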
DNMT1 interf: beacon fluorescence artifact counter-screen; AID 602387; hit rate 1% among 2,300; shares compounds with DNMT1 inh; DNMT1 molecular beacon spectral interference counterscreen, fluorescence 485/520; activation (fluorescence interference), % at 10 µM;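 active means activation of at least 30% at 10 µM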;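 further: DNMT1 catalytic domain with a HinP1I cleavage step and a FAM/dabcyl DNA beacon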
* hit, by the source's call; nt = no result given. A selection: hits, their analogues and other compounds. The true share with any hit is near 1.5%. Unless noted, no stated cut-off is given here; in the data, active means inhibition above about 50%; inactive means the rest.

SMILES | NSD2 HMT inh | DNMT1 inh | HCV NS3 hel inh | Casp6 inh | DNMT1 inh conf | DNMT1 interf
CNC[C@@H]1Oc2c(NS(=O)(=O)c3cccs3)cccc2C(=O)N([C@@H](C)CO)C[C@@H]1C | nt | nt | nt | 0 | nt | nt
c1cc(CNCCCN2CCOCC2)ccn1 | nt | -2 | 4 | nt | nt | nt
NS(=O)(=O)c1ccc(CCNC(=O)CCS(=O)(=O)c2ccc(Br)cc2)cc1 | 0 | 87* | 8 | 79* | 4 | 3
CC1(OC(=O)CCc2ccccc2)C(=O)C=C2C=C3CCCN3C=C2C1=O (stereo not drawn) | nt | 77* | nt | 32 | 2 | 0
CN1CCN(C(=O)CCN2C(=O)c3ccccc3C2=O)CC1 | -5 | 51* | -9 | -1 | 1 | 2
CCOc1ccc(S(=O)(=O)Nc2ccccc2SC)cc1 | -3 | -6 | -7 | nt | nt | nt
COCC(=O)N1C[C@@H](C)[C@H](OC)CN(C)C(=O)c2ccc(NC(=O)Nc3ccccc3)cc2OC[C@@H]1C | nt | nt | nt | 2 | nt | nt
COc1cccc(NC(=O)N[C@@H]2CC[C@H](CC(=O)NCc3ccncn3)O[C@@H]2CO)c1 | nt | nt | nt | 3 | nt | nt
CCC(=O)Nc1ccc(F)c(Cl)c1 | nt | 2 | -2 | nt | nt | nt
Cc1cc(NC(=O)CSc2sc3c(O)cc(=O)[nH]c3c2C#N)ccc1Br | nt | 61* | 26 | 9 | 3 | 2
COC(=O)COc1ccc(S(=O)(=O)Nc2ccccc2SC)cc1 | 2 | 79* | 2 | nt | 4 | 8
COc1ccccc1-c1nnc(NC(=O)c2ccc3c(c2)OCO3)s1 | -1 | 55* | 0 | -1 | 2 | -5
CN1[C@@H]2c3ccc(-c4ccncc4)c(=O)n3C[C@@H]2[C@@H](CO)[C@@H]1C(=O)NCCc1ccccc1 | nt | nt | nt | -2 | nt | nt
Brc1ccc(-c2nn3c(-c4ccco4)nnc3s2)o1 | -1 | 84* | 30 | nt | 3 | 4
CCNC(=O)[C@@H]1[C@@H](CO)[C@@H]2Cn3c(ccc(-c4ccccc4)c3=O)[C@H]1N2Cc1cccnc1 | nt | nt | nt | 2 | nt | nt
Cc1ccc(NC(=O)Cn2cnc(C(=O)Nc3ccc(C)c(C)c3)n2)cc1C | nt | 52* | nt | -2 | 2 | 3
CC=Cc1ccc2n(c1=O)C[C@H]1[C@H](CO)[C@@H](C(=O)NCc3ccccc3F)N(CCC)[C@@H]21 (mixture of isomers) | nt | nt | nt | -1 | nt | nt
O=C(Cc1c(F)cccc1Cl)NCC(=O)OCc1ccccc1 | -1 | -8 | nt | 0 | nt | nt
CCCNC(=O)C[C@H]1C[C@@H]2c3cc(NS(=O)(=O)c4ccc(F)cc4)ccc3O[C@@H]2[C@@H](CO)O1 | nt | nt | nt | -4 | nt | nt
C/C(=N/NC(=O)c1cc(-c2cccc([N+](=O)[O-])c2)n[nH]1)c1cccc(O)c1 | -3 | 89* | 1 | -2 | 3 | 5
O=c1nc(Nc2ccccc2)sc2ccc([N+](=O)[O-])cc12 | -1 | 57* | 3 | nt | 1 | -3
O=C(CSc1nnc(Nc2ccccc2)s1)NCc1ccco1 | -2 | 5 | -7 | 0 | nt | nt
Cc1ccc(NC(=O)c2sc(Cl)nc2C)c(C)c1 | -1 | -1 | 2 | nt | nt | nt
CN(C)c1ccc(/C=N/NC(=O)c2ccc(NC(=O)c3ccccc3)cc2)cc1 | -1 | 7 | -22 | -4 | nt | nt
COc1ccc(OC)c([N+](=O)[O-])c1C(N)=O | 22 | 75* | 2 | nt | 2 | -2
SMILES | NSD2 HMT inh | DNMT1 inh | HCV NS3 hel inh | Casp6 inh | DNMT1 inh conf | DNMT1 interf
C/C(=C\c1ccc(C(=O)O)cc1)c1ccc2c(c1)C(C)(C)CCC2(C)C | nt | 52* | nt | nt | 21 | 0
COc1ccc(OCc2cn(CC(=O)c3ccc(O)cc3)nn2)cc1 | nt | 57* | nt | 11 | 4 | -2
C[C@@H]1CN([C@H](C)CO)C(=O)CCCn2cc(nn2)CO[C@@H]1CN(C)C(=O)Nc1ccc(C(F)(F)F)cc1 | nt | nt | nt | 2 | nt | nt
CCCCN1C(=O)/C(=C/C=C2/CC(C)(C)CN2C)SC1=S | 5 | 76* | 1 | nt | 81* | 85*
CCn1c(SCC(=O)NC(=O)NCc2ccco2)nc2sc(C)c(C)c2c1=O | nt | 78* | 9 | nt | 2 | 4
O=C(N[C@H]1CC[C@H](CCNS(=O)(=O)c2cccc(Cl)c2)O[C@@H]1CO)c1ccncc1 | nt | nt | nt | -3 | nt | nt
COCC(=O)N1[C@H](CO)[C@@H](c2ccccc2)C12CN(C(=O)NC1CCCC1)C2 | nt | nt | nt | 1 | nt | nt
CCOC(=O)C1=C(COC(=O)c2cc([N+](=O)[O-])ccc2Cl)NC(=O)NC1C (stereo not drawn) | 1 | 2 | nt | -2 | nt | nt
Cc1ccc(Cl)cc1N1CCN(C(=O)CSc2ccsc2[N+](=O)[O-])CC1 | 2 | 63* | 11 | 3 | 0 | -1
O=C1COc2ccc(C(=O)COC(=O)/C=C/c3ccco3)cc2N1 | 5 | 57* | nt | nt | 5 | 3
O=C(CCc1n[nH]c(=O)[nH]c1=O)N/N=C/c1ccco1 | 3 | 51* | -7 | nt | 2 | 7
O=[N+]([O-])c1ccc(COc2ccc(CNc3ccccc3)cc2)cc1 | -2 | 0 | 4 | nt | nt | nt
CC(C)NC(=S)NN(c1ccccc1)c1ccccc1 | 1 | 108* | 1 | nt | 1 | -1
CC1(C)CC(=O)C(C=NCC2CCNCC2)=C(O)C1 | -1 | 2 | 5 | nt | nt | nt
N#C/C(=C/c1ccc(OC(=O)c2ccc(Br)s2)cc1)c1nc2ccccc2[nH]1 | -1 | 85* | nt | -1 | 3 | -6
NC(=O)CC(NC(=O)Cc1ccc(Br)cc1)c1ccc(N2CCC(Br)CC2)c([N+](=O)[O-])c1 (stereo not drawn) | nt | 77* | nt | -3 | -4 | -3
CC(=O)Nc1ccc(SCC(=O)c2cc(C)ccc2C)cc1 | -1 | 86* | 10 | 2 | 8 | 6
CCOc1ccc(OCc2ccc(C(=O)NC(C)(C)C)o2)cc1 | 0 | 49 | 11 | -1 | 9 | 2
CC(C)Oc1ccc(S(=O)(=O)N2CCOCC2)cc1NC(=O)Cc1c(F)cccc1Cl | 1 | 90* | nt | -4 | 1 | 2
COc1cccc(CN(CC(=O)NCc2ccco2)C(=O)CNS(=O)(=O)c2ccccc2)c1 | 0 | 57* | 1 | 4 | 7 | 8
O=C1c2cccc3c(O)ccc(c23)C(=O)N1Cc1ccco1 | nt | 95* | 22 | 1 | 133* | 116*
C[C@H]1CN([C@@H](C)CO)C(=O)c2cc(NC(=O)Nc3ccc4c(c3)OCO4)ccc2O[C@H]1CN(C)Cc1ccc2c(c1)OCO2 | nt | nt | nt | -2 | nt | nt

Source: PubChem BioAssay
